The test system of one data set is SiHa. Put plainly: Antiproliferative activity against human SiHa cells assessed as reduction in cell viability measured after 72 hrs by CCK8 assay. Format: functional, cell-based. Put shortly: (§1)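 Cells were seeded at 3×10³ cells/well and exposed to a range of concentrations or vehicle for 72 h. Viability was read by CCK-8 at 450 nm, with DMSO as blank and five replicates per sample. IC50 was calculated from the dose-response.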
For orientation: Tetrazolium assays rely on reduction of a dye to a coloured formazan, in cell work by metabolically active cells.

Another data set relates to HeLa. Put plainly: Antiproliferative activity against human HeLa cells assessed as reduction in cell viability measured after 72 hrs by CCK8 assay. Format: functional, cell-based. Put shortly:
as §1

Data set [1] has as its target Vascular endothelial growth factor receptor 2 (Homo sapiens, UniProt P35968). Kind of data set: Inhibition of recombinant human VEGFR2 (790 to end residues) using myelin ba as substrate at 1 uM incubated for 40 mins by [gamma-33P]-ATP based radiometric assay relative to control. Put shortly:
(§2)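 Kinase panel profiling at 1 μM performed by Eurofins KinaseProfiler; percent inhibition reported as mean of two independent experiments.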

Data set [2] deals with HUVEC. Kind of data set: Antiangiogenic activity against HUVEC cells assessed as reduction in tube formation at 20 to 40 nM incubated for 6 hrs by light microscopy. The format is functional, cell-based. To be noted: Homo sapiens. An outline of the steps:
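HUVECs, 4×10⁴ cells/well, were seeded on Matrigel that had been solidified at 37°C for 30 min. Cells were treated with compound or vehicle at 37°C for 6 h. Three random fields were counted and photographed under a light microscope.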

The test system of another data set is T47D. Put plainly: Antiproliferative activity against human T47D cells assessed as reduction in cell viability measured after 72 hrs by CCK8 assay. The format is functional, cell-based. Put shortly: as §1
The test system of the next data set is MDA-MB-231. Kind of data set: Antiproliferative activity against human MDA-MB-231 cells assessed as reduction in cell viability measured after 72 hrs by CCK8 assay. To be noted: MDA-MB-231, 72 h. The format is functional, cell-based. An outline of the steps:
as §1

For data set [3], the system named is HUVEC. Put plainly: Antiproliferative activity against HUVEC cells assessed as reduction in cell viability measured after 72 hrs by CCK8 assay. Format: functional, cell-based. To be noted: Homo sapiens. An outline of the steps:
as §1

The species entered for the next data set is Homo sapiens. Kind of data set: Inhibition of recombinant human full length PI3K p110alpha/p65alpha (1 to 571 residues) at 1 uM using phosphatidylinositol 4,5-bisphosphate as substrate incubated for 40 mins in presence of [gamma-33P]-ATP by scintillation counting method relative to control.
The nature of data set [4]: AUC (0 to t) in Sprague-Dawley rat at 10 mg/kg, iv by HPLC-MS analysis. The format is ADME, organism-based. The following applies: in vivo. An outline of the steps: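 Rats fitted with jugular vein catheters for serial blood sampling. Compound dissolved in saline with 5% (v/v) DMSO and given as a single 10 mg/kg dose iv or po after an overnight fast, n = 5 per group. Plasma isolated at once and measured by HPLC with tandem MS detection. Parameters derived by noncompartmental fitting.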

Data set [5] concerns the target Receptor-interacting serine/threonine-protein kinase 2 (Homo sapiens) (UniProt O43353). Put plainly: Inhibition of recombinant human RIPK2 (1 to 299 residues) at 1 uM using myelin basic protein as substrate incubated for 40 mins in presence of [gamma-33P]-ATP by scintillation counting method relative to control.
Data set [6] deals with Death-associated protein kinase 3 (Homo sapiens) (UniProt O43293). Put plainly: Inhibition of recombinant human ZIPK (1 to 290 residues) at 1 uM using KKLNRTLSFAEPG as substrate incubated for 40 mins in presence of [gamma-33P]-ATP by scintillation counting method relative to control.
Data set [7] deals with Angiopoietin-1 receptor (Homo sapiens), Q02763 [Y897S]. Put plainly: Inhibition of recombinant human TIE2 Y897S mutant (771 to end residues) at 1 uM using EFPIYDFLPAKKK as substrate incubated for 40 mins in presence of [gamma-33P]-ATP by scintillation counting method relative to control.
For data set [8], the target named is Tyrosine-protein kinase Tec (Homo sapiens) (UniProt P42680). Put plainly: Inhibition of activated recombinant human TEC (174 to end residues) at 1 uM using EFPIYDFLPAKKK as substrate incubated for 40 mins in presence of [gamma-33P]-ATP by scintillation counting method relative to control.
In data set [9] the target is Death-associated protein kinase 2 (Homo sapiens) (UniProt Q9UIK4). Put plainly: Inhibition of recombinant full length human DAPK2 at 1 uM using calmodulin as substrate incubated for 40 mins in presence of [gamma-33P]-ATP by scintillation counting method relative to control. An outline of the steps: as §2
Sequence of Death-associated protein kinase 2 (Homo sapiens) (Q9UIK4 whole entry, looked up): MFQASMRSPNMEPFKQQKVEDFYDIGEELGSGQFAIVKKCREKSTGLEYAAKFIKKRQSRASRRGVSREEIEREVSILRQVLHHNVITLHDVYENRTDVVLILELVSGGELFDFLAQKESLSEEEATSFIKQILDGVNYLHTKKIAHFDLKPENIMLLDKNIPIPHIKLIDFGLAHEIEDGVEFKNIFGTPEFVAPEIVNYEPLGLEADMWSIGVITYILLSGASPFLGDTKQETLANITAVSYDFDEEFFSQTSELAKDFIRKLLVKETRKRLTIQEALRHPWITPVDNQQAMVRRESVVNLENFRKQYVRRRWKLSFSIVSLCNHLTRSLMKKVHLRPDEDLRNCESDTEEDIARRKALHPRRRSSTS
Data set [10] addresses eIF-2-alpha kinase GCN2 (Homo sapiens) (UniProt Q9P2K8). Kind of data set: Inhibition of recombinant full length human GCN2 at 1 uM using RSRSRSRSRSRSRSR as substrate incubated for 40 mins in presence of [gamma-33P]-ATP by scintillation counting method relative to control. Put shortly:
(§3)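 Tested at a single 1 uM in an outsourced commercial kinase-profiling panel, read as percent inhibition. Each value is the mean of two independent experiments.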

The target of data set [11] is Discoidin domain-containing receptor 2 (Homo sapiens) (UniProt Q16832). Put plainly: Inhibition of recombinant human DDR2 (467 to end residues) at 1 uM using KKSRGDYMTMQIG as substrate incubated for 40 mins in presence of [gamma-33P]-ATP by scintillation counting method relative to control. Put shortly: as §2
Sequence of Discoidin domain-containing receptor 2 (Homo sapiens) (Q16832 whole entry, the tested form may be a part): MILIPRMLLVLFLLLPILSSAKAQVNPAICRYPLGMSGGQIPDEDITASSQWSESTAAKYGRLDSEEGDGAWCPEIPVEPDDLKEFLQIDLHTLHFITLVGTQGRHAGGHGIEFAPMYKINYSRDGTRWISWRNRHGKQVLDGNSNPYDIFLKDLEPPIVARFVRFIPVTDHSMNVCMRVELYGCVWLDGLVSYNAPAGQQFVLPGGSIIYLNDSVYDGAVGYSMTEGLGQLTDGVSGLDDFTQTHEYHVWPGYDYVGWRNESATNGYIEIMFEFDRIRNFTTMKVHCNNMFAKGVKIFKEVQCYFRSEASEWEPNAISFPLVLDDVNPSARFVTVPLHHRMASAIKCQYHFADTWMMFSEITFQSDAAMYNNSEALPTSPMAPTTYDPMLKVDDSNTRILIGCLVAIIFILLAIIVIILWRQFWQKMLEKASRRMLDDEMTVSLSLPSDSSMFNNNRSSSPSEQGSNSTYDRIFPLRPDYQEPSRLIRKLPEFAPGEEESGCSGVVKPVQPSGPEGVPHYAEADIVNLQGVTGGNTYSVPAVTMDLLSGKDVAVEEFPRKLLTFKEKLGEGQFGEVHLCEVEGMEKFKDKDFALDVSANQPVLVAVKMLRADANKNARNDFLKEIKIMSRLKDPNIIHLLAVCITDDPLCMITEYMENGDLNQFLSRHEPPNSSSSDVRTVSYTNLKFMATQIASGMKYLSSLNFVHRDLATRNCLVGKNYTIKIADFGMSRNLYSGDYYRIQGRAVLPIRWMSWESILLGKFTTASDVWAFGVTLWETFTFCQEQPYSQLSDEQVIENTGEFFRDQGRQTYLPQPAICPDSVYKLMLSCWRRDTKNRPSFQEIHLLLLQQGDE
The target in data set [12] is Serine/threonine-protein kinase Nek1 (Homo sapiens) (UniProt Q96PY6). Put plainly: Inhibition of recombinant human NEK1 (1 to 505 residues) at 1 uM using RLGRDKYKTLRQIRQ as substrate incubated for 40 mins in presence of [gamma-33P]-ATP by scintillation counting method relative to control.
In data set [13] the test system is Mast/stem cell growth factor receptor Kit (Homo sapiens), P10721 [V654A]. Kind of data set: Inhibition of recombinant human c-KIT V654A mutant (544 to end residues) at 1 uM using GGMEDIYFEFMGG as substrate incubated for 40 mins in presence of [gamma-33P]-ATP by scintillation counting method relative to control. An outline of the steps:
as §3

For data set [14], the target named is ALK tyrosine kinase receptor (Homo sapiens) (UniProt Q9UM73). Put plainly: Inhibition of recombinant human ALK (1058 to end residues) at 1 uM using KKKSPGEYVNIEF as substrate incubated for 40 mins in presence of [gamma-33P]-ATP by scintillation counting method relative to control. Put shortly:
as §2

Data set [15] concerns the target Testis-specific serine/threonine-protein kinase 4 (Homo sapiens) (UniProt Q6SA08). Put plainly: Inhibition of recombinant human full length TSSK4 at 1 uM using KKLNRTLSFAEPG as substrate incubated for 40 mins in presence of [gamma-33P]-ATP by scintillation counting method relative to control. Put shortly: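 Single-point inhibition at 1 uM measured in a commercial kinase profiling panel (KinaseProfiler); each value is the mean of two independent experiments.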

Data set [16] concerns the target Serine/threonine-protein kinase ULK3 (Homo sapiens) (UniProt Q6PHR2). Kind of data set: Inhibition of recombinant human full length ULK3 at 1 uM using casein as substrate incubated for 40 mins in presence of [gamma-33P]-ATP by scintillation counting method relative to control.
Data set [17] deals with LIM domain kinase 1 (Homo sapiens) (UniProt P53667). Put plainly: Inhibition of recombinant human LIMK1 (285 to 638 residues) at 1 uM using cofilin as substrate incubated for 40 mins in presence of [gamma-33P]-ATP by scintillation counting method relative to control.
Sequence of LIM domain kinase 1 (Homo sapiens) (P53667 whole entry, looked up, the tested form may be a part): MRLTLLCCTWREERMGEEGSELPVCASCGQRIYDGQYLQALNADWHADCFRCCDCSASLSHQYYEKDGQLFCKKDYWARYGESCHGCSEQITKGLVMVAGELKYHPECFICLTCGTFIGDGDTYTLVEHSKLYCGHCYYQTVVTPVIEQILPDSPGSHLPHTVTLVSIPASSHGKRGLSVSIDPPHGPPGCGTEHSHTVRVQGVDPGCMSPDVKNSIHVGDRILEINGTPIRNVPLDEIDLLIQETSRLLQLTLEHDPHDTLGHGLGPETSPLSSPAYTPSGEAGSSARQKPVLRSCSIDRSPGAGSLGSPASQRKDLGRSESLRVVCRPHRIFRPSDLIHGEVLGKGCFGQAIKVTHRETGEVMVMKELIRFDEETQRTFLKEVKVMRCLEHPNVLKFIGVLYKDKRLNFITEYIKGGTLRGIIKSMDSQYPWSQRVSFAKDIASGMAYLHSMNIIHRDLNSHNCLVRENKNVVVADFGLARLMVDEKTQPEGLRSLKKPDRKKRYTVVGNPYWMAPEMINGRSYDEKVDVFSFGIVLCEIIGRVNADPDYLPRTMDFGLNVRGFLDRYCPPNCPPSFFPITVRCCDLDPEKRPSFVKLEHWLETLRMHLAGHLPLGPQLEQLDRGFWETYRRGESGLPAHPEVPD

Calls of active or inactive are those of the source. The rule behind the calls is not given here.

The results in this text go back to ChEMBL document CHEMBL4406821, “Novel dual inhibitors targeting CDK4 and VEGFR2 synergistically suppressed cancer progression and angiogenesis” (Eur J Med Chem, 2019).

Sequence of Vascular endothelial growth factor receptor 2 (P35968 whole entry): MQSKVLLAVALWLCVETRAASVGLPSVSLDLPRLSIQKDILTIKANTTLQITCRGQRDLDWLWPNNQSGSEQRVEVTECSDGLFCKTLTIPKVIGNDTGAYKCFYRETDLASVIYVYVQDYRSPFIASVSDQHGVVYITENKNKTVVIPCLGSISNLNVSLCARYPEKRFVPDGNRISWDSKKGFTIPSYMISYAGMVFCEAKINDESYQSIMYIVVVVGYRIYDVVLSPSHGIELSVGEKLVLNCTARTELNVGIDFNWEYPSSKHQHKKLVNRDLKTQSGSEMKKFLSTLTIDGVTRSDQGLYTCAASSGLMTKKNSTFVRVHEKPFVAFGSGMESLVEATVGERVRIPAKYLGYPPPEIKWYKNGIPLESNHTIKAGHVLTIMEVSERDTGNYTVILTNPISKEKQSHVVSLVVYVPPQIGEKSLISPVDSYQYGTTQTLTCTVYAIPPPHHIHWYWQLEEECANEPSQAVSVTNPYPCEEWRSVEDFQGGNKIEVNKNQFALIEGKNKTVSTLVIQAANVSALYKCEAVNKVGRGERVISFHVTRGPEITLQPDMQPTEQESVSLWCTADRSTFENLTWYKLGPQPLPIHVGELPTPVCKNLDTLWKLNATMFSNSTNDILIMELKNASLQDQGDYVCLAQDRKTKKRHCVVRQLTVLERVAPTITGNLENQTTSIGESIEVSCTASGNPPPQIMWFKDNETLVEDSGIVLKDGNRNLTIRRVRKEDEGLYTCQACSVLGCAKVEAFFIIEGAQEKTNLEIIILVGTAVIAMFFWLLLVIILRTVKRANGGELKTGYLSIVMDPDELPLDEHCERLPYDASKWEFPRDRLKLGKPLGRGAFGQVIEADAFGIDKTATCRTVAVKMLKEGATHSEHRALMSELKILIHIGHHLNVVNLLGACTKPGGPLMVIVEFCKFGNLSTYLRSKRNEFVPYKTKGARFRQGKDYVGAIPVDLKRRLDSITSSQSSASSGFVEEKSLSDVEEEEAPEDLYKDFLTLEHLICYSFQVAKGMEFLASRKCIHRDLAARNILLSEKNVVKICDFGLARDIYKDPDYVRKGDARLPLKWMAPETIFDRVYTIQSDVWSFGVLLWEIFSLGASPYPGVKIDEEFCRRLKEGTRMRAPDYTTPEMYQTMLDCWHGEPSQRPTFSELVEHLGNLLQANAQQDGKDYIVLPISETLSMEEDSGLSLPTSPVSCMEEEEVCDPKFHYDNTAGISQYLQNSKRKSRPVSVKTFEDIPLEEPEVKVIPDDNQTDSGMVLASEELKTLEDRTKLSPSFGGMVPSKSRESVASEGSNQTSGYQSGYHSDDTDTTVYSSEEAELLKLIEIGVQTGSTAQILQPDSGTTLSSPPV
Sequence of Serine/threonine-protein kinase ULK3 (Homo sapiens) (Q6PHR2 whole entry, the tested form may be a part): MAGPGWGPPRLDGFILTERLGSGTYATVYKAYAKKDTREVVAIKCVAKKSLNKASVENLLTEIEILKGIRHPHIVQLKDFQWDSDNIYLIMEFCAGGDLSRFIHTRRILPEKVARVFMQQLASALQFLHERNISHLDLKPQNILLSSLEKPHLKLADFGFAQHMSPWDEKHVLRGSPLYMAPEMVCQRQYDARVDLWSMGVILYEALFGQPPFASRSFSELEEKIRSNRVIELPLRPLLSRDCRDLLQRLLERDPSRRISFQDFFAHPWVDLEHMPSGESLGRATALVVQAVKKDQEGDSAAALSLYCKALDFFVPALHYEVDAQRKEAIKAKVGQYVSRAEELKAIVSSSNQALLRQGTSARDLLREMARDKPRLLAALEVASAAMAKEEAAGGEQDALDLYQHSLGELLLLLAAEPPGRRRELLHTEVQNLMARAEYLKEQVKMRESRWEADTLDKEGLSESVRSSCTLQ
Sequence of Mast/stem cell growth factor receptor Kit (Homo sapiens), P10721 [V654A] (P10721 whole entry V654A): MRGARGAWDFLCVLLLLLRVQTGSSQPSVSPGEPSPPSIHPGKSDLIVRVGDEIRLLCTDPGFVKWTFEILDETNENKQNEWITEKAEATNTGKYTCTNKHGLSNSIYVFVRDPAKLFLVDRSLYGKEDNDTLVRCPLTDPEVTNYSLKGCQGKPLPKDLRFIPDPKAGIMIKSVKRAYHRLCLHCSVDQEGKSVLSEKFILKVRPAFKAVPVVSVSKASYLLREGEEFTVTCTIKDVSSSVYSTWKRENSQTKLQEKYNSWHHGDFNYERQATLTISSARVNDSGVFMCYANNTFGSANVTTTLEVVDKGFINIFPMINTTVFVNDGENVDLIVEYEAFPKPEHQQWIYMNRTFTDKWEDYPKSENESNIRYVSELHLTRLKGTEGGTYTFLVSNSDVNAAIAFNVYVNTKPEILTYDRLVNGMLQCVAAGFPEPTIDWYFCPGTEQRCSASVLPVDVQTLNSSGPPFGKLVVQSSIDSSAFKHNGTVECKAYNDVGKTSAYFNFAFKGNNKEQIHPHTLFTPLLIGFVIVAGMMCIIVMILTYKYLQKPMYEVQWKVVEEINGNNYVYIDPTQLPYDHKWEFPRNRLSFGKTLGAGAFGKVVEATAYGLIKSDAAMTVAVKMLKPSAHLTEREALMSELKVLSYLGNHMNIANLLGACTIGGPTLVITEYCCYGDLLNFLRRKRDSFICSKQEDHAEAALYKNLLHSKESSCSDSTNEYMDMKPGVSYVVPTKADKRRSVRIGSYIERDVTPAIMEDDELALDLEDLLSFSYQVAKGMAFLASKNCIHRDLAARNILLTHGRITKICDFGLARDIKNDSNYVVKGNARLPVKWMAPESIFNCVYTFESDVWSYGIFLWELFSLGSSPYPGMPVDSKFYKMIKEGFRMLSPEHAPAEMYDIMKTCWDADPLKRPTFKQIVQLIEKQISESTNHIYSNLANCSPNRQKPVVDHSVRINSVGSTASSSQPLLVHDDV
Sequence of Testis-specific serine/threonine-protein kinase 4 (Homo sapiens) (Q6SA08 whole entry): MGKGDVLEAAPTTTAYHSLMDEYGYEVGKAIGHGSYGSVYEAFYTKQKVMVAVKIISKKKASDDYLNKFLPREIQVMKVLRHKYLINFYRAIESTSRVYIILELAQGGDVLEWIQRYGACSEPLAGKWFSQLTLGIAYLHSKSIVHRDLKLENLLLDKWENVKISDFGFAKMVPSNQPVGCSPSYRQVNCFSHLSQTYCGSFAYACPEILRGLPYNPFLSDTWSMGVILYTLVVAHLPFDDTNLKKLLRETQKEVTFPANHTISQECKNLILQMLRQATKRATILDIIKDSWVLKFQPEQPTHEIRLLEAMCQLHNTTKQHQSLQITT

What is called IC50 is the point on the concentration scale where inhibition reaches its midpoint. As usually defined, the inhibition is the change of the read-out against control, counted positive when it falls. Turning to `COc1cc2nccc(Oc3ccc(NC(=O)C4(C(=O)Nc5ccc(F)cc5)CC4)cc3)c2cc1OC` [CABOZANTINIB], the IC50 is 7940 nM in the data set on SiHa; over 10000 nM in the data set with HeLa; 4790 nM with T47D; 5080 nM with MDA-MB-231; 7670 nM with HUVEC [3]. Also, the inhibition in [1] was 101%. Besides, the inhibition result in the data set with HUVEC [2] was “Active”.
A word on the AUC(0-t): it is the area under the concentration-time curve up to a stated or last time point. On to `Cc1ccc(NC(=O)C2(C(=O)Nc3ccc(Nc4ncc(F)c(-c5cc(F)c6nc(C)n(C(C)C)c6c5)n4)cc3)CC2)cc1`, for which the inhibition turned out to be 6% in the data set listed under Homo sapiens; 46% in data set [5]; 12% in data set [6]; 51% in data set [7]; 1% in data set [8]; 10% in [9]. For the same compound, the inhibition was 0% in [10]; 95% in data set [1]; 55% in data set [11]; 72% in data set [12]; 45% in data set [13]; 18% in data set [14]. Also, the inhibition in data set [15] stood at 0%; in data set [16], 37%; in data set [17] it was 24%. Also, the AUC(0-t) in data set [4] came to 10000 ng·h/mL. Moreover, the IC50 in the data set with SiHa is 50 nM; in the data set on HeLa it was 71.5 to 72 nM; with T47D, 16 to 16.4 nM; with MDA-MB-231, 38 nM; in the data set with HUVEC [3] it was 36 nM. Also, the inhibition result in the data set on HUVEC [2] is “Active”.
